Assay outcomes deposited in PubChem BioAssay by several laboratories.
Mot1-301 SUMO – yeast Mot1-301 growth rescue at high temperature, primary screen, SUMOylation pathway inhibitor project, S. cerevisiae, ATP luminescence, 38.5C; growth rescue, % at 18.8 µM; S. cerevisiae Mot1-301 growth rescue; percent above DMSO median, 100 means doubled; actives 1% (n = 320,000);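 active = every valid replicate shows activation above 250% relative to neutral control wells; inactive = the rest, any valid replicate at or below 250%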;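 also: OY570 slx delta 5 strain wells were the positive control but not used for scaling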
KCNQ1 block – inhibitors of human KCNQ1 channel, primary screen, cell-based, thallium flux, high-throughput; Potassium voltage-gated channel subfamily KQT member 1 (Homo sapiens), P51787; CHO-K1 KCNQ1, FluxOR thallium flux fluorescence; active compounds read high; B-score at 10 µM; actives 1.3% (n = 310,000);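 active = compounds whose thallium flux B-score, printed positive for inhibition, exceeds three library SD while starting fluorescence stays within three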;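 also: channel opened by potassium depolarization with thallium stimulus after 20 min compound exposure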
hERG rescue – hERG rescue from dofetilide block, primary screen, cell-based, CHO-hERG, FluxOR thallium flux, dofetilide IC70; dofetilide IC70 present; Voltage-gated inwardly rectifying potassium channel KCNH2 (Homo sapiens), Q12809; activation (rescue from dofetilide block), less the hit threshold, % at 10 µM; actives 0.51% (n = 310,000);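 active = activation above the mean of controls blocked by dofetilide plus 5 SD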;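 also: thallium influx through hERG after potassium depolarization seen as dye fluorescence rise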
KCNQ1 act – potentiators or activators of KCNQ1 channel, primary screen, cell-based, thallium flux, high-throughput | Potassium voltage-gated channel subfamily KQT member 1 (Homo sapiens), P51787 | CHO-K1 KCNQ1, thallium flux FluxOR fluorescence; active compounds read high | B-score at 10 µM | actives 0.35% (n = 310,000);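 active = fluorescence ratio B-score, a plate-corrected score, at least three library SD, with initial intensity B-score within 5 SD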
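System: CHO-K1 cells stably expressing KCNQ1 / Medium: assay buffer for compound exposure, DMSO matched across wells / Reagent: thallium- and potassium-containing depolarizing buffer / Compound: one concentration, matched DMSO / Incubation: 20 min compound pretreatment at room temperature / Measured by: kinetic FluxOR fluorescence, 10 s baseline plus 110 s post-stimulus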
Cl transport mod – KCC2 cotransporter modulators, thallium flux, primary screen, cell-based, HEK293 KCC2, FluoZin-2 fluorescence, MLSMR; B-score of Tl+ flux slope (higher = more flux/activation; lower = inhibition) at 10 µM; actives 2.2% (n = 190,000); Solute carrier family 12 member 5 (Homo sapiens), Q9H2X9; KCC2 cells, thallium flux FluoZin-2 fluorescence;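 active = thallium flux slope and its plate-corrected score both differing from the plate sample mean at a set confidence after two filtering rounds, in either direction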;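 also: slope of fluorescence scaled to starting intensity during 10 to 20 s after thallium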
AI-2 QS mod – Vibrio harveyi AI-2 quorum sensing modulators, primary screen, JMH597 strain, luminescence/OD600 ratio. Vibrio harveyi JMH597 AI-2 luminescence/OD600 ratio, 9 h; active compounds read low; strain lacks LuxN and CqsS sensors; 0 = neutral-control median. activity change, % at 7.5 µM. actives 0.4% (n = 300,000). AID 2094, 2009; in the data active = activity change below about -75%, passing the limit was not always enough; inconclusive = no clear call, values can overlap the other calls;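 also: luminescence divided by OD600 gain over 9 h not by final OD600 alone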
KCC2 secondary – KCC2 modulators in sodium-free buffer, confirmation, cell-based, HEK293 KCC2, thallium flux, secondary assay; shares compounds with Cl transport mod; FluoZin2 fluorescence; active compounds read high; normalised thallium flux (F/F0 slope) at 10 µM; actives 15% (n = 3,700); AID 1713, 2009;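 active = thallium flux slope above the same plate's solvent-only control mean plus 3 SD; inconclusive = the two replicate wells disagree; inactive = no significant difference from solvent-only control wells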
KCC2 bumet counter – thallium flux persisting under bumetanide in KCC2 cells, confirmation, counter-screen for KCC2 modulator project, cell-based, HEK293 KCC2, FluoZin2, secondary assay 3; shares compounds with Cl transport mod; normalized thallium flux at 10 µM; HEK293-KCC2 + bumetanide/ouabain; active compounds read high; actives 49% (n = 3,700);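 active = thallium entry rate above the same plate's blocked-transporter control wells by more than 3 SD; inconclusive = the two repeat wells disagree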;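 also: raw slope of fluorescence over initial fluorescence between 10 and 20 s after thallium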
KCC2 sec2 – KCC2 modulators without ouabain present, confirmation, cell-based, HEK293 KCC2, thallium flux, FluoZin2, secondary assay 2; shares compounds with Cl transport mod; thallium flux FluoZin2 fluorescence; actives lie on both sides; F/F0 rise rate, 10–20 s post-thallium; normalized thallium flux at 10 µM; actives 23% (n = 3,700);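 active = thallium flux slope more than 3 SD above or below the plate's solvent-only control mean, mostly below; inconclusive = the two repeat wells disagreed; inactive = no significant shift from solvent-only controls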;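 also: raw slope with 0.1% DMSO as baseline and bumetanide as block control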
HEK counter1 – thallium flux modulation in parental HEK cells, confirmation, counter-screen for KCC2 modulator project, cell-based, counterscreen 1. shares compounds with Cl transport mod. HEK293 parental cells, thallium flux FluoZin2, ouabain; baseline-ratio fluorescence slope, 10–20 s after thallium. thallium flux rate (normalised fluorescence) at 10 µM. actives 46% (n = 3,700);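 active = thallium flux rate significantly above the same plate's solvent-only control wells, beyond their mean plus 3 SD; inconclusive = the two replicate wells gave conflicting results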
KCC2 ouabain – KCC2 inhibitors and activators, ouabain retest, confirmation, HEK-KCC2 cells; HEK293-KCC2, thallium flux FluoZin2 fluorescence; bidirectional: low = inhibitor, high = activator; shares compounds with Cl transport mod; raw Tl+ flux slope (below DMSO = inhibition, above = activation) at 10 µM; actives 48% (n = 3,700);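 active = thallium flux slope beyond 3 SD from same-plate DMSO control mean in most replicates, usually higher, sometimes lower; inconclusive = repeat tests gave conflicting results; inactive = no significant difference from controls in most replicates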;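 also: slope of initial-normalized fluorescence between seconds 10 and 20 after thallium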
HEK293 Tl flux2 – native HEK Tl+ uptake effects, second counter-screen – HEK cells, counterscreen 2, counter-screen for KCC2 modulator project, confirmation. shares compounds with Cl transport mod. HEK293 parental, thallium flux FluoZin-2 fluorescence slope. thallium flux slope at 10 µM. actives 33% (n = 3,700). AID 1718, 2009;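 active = thallium flux slope above the same plate's solvent-control mean plus 3 SD in both duplicate wells; inconclusive = duplicate wells that disagreed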;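 also: run without ouabain in cells lacking the KCC2 cotransporter; slope of fluorescence scaled to its starting value between 10 and 20 s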
Numbers without * were called inactive. Shown are actives, neighbours in structure and some others; about 4.2% of the full set was active somewhere.

Results for CS(=O)(=O)N(CC(=O)NC1CC2CCC1C2)c1ccc(Oc2ccccc2)cc1 (configuration not stated) ?
Mot1-301 SUMO: 21; KCNQ1 block: inactive; hERG rescue: -3; KCNQ1 act: inactive; Cl transport mod: 0.01; AI-2 QS mod: 8

What do the screens show for `O=S(=O)(c1cccc(F)c1)N1CCN(Cc2cc3c(cc2Br)OCCO3)CC1`?
Mot1-301 SUMO: 1

How did CSc1nc(SC(C)C(=O)O)c2c3c(sc2n1)COC(C)(C)C3 (configuration not stated) do in these assays?
Mot1-301 SUMO: -7; KCNQ1 block: inactive; hERG rescue: -4; KCNQ1 act: inactive; Cl transport mod: 4.8*; AI-2 QS mod: 30; KCC2 secondary: 0.0054; KCC2 bumet counter: 0.02*; KCC2 sec2: inconclusive; HEK counter1: 0.032*; KCC2 ouabain: 0.034*; HEK293 Tl flux2: 0.021*

Results for C=CCOc1ccc(/C(O)=C2/C(=O)C(=O)N(CCCn3ccnc3)C2c2ccco2)cc1 (configuration not stated) ?
Mot1-301 SUMO: 3; KCNQ1 block: inactive; hERG rescue: -8; KCNQ1 act: inactive; Cl transport mod: 0.24; AI-2 QS mod: 17

How did O=C(NCc1ccccc1)C(=O)Nc1nc(-c2ccccc2)cs1 do in these assays?
Mot1-301 SUMO: 75; KCNQ1 block: inactive; hERG rescue: 0; KCNQ1 act: inactive; Cl transport mod: 27*; AI-2 QS mod: 20; KCC2 secondary: 0.021*; KCC2 bumet counter: 0.037*; KCC2 sec2: 0.034; HEK counter1: 0.053*; KCC2 ouabain: 0.039*; HEK293 Tl flux2: 0.016*
